Laboratory results published in ChEMBL document CHEMBL1255219, “Discovery of a β-d-2'-deoxy-2'-α-fluoro-2'-β-C-methyluridine nucleotide prodrug (PSI-7977) for the treatment of hepatitis C virus” (J Med Chem, 2010).

What was measured:
Hepatitis C virus [1] = experiment: Antiviral activity against HCV infected in human clone A cells; format: functional, Hepacivirus hominis
Outline: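 Clone A replicon cells seeded at 1500 cells/well. Compounds serially diluted in G418-free culture medium and added, then incubated 4 days at 37 °C in 5% CO2. HCV RNA quantified by real-time RT-PCR as ΔCt relative to the mean no-drug control.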

Hepatitis C virus [2] = experiment: Antiviral activity against HCV infected in human clone A cells assessed as inhibition of cellular rRNA replication at 50 uM; format: functional, Hepacivirus hominis
Rattus norvegicus [3] = experiment: AUC (0 to infinity) in rat liver assessed as 2'-F-2'-C-Methyluridine-5''-TP level at 50 mg/kg, po; format: ADME, organism-based; design: time infinity, dose 50 mg/kg, route oral; settings: in vivo
Outline: (§1)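 Rats given a single oral gavage dose of 50 mg/kg in 0.5% carboxymethylcellulose sodium, 5 mL/kg. Livers taken at 0.5, 1, 2, 4, 6 and 12 h after CO2 sacrifice and ice-cold saline perfusion, then snap-frozen. Homogenized in 3 volumes of cold 70% methanol with 20 mM EDTA/EGTA. Triphosphate measured by LC/MS/MS (ESI, MRM negative mode), noncompartmental analysis.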

Rattus norvegicus [4] = experiment: AUC (0 to t) in rat liver assessed as 2'-F-2'-C-Methyluridine-5''-TP level at 50 mg/kg, po; format: ADME, organism-based; design: dose 50 mg/kg, route oral; settings: in vivo; outline: as §1
Rattus norvegicus [5] = experiment: Cmax in rat liver assessed as 2'-F-2'-C-Methyluridine-5''-TP level at 50 mg/kg, po; format: ADME, organism-based; design: dose 50 mg/kg, route oral; settings: in vivo; outline: as §1
Rattus norvegicus [6] = experiment: Tmax in rat liver assessed as 2'-F-2'-C-Methyluridine-5''-TP level at 50 mg/kg, po; format: ADME, organism-based; design: dose 50 mg/kg, route oral; settings: in vivo; outline: as §1
[7] = Half life in human liver S9 fraction at 100 uM; format: ADME, subcellular
Outline: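 Compound at 100 μM in 50 mM K2HPO4 pH 7.4 with 5 mM MgCl2. Started with 4 mg/mL human liver S9 at 37 °C. Samples at 0–24 h quenched with acetonitrile. Parent remaining measured by LC/MS/MS peak area relative to 0 h, and half-life calculated.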

[8] = Half life in simulated intestinal fluid of pH 7.5 at 50 ug/mL; format: physicochemical
Outline: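 Compound at 50 μg/mL in simulated gastric fluid (pH 1.2) or simulated intestinal fluid (pH 7.5), 37 °C, 20 h. Injected by reverse-phase HPLC every 2 h, peak area at 260 nm.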

[9] = Half life in simulated gastric fluid at pH 1.2 at 50 ug/mL; format: physicochemical
Outline: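 Compound at 50 μg/mL in simulated gastric fluid (pH 1.2) or simulated intestinal fluid (pH 7.5), 37 °C, 20 h. Injected by reverse-phase HPLC every 2 h, peak area at 260 nm. Percent parent remaining relative to 0 h, giving half-life.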

Homo sapiens = species on record: Homo sapiens; experiment: Half life in human plasma at 100 uM

For `CC[C@H](NP(=O)(OC[C@H]1O[C@@H](n2ccc(=O)[nH]c2=O)[C@](C)(F)[C@@H]1O)Oc1ccccc1)C(=O)OC` (stereo partly specified), the EC90 (Hepatitis C virus [1]; Hepatitis C virus) was 1610 nM and the inhibition at 50 µM (Hepatitis C virus [2]) was 0%.
In the case of `COC(=O)[C@@H](NP(=O)(OC[C@H]1O[C@@H](n2ccc(=O)[nH]c2=O)[C@](C)(F)[C@@H]1O)Oc1ccccc1)C(C)C` (stereo partly specified), the EC90 (Hepatitis C virus [1]; Hepatitis C virus) was > 50000 nM and the inhibition at 50 µM (Hepatitis C virus [2]) was 0%.
Compound `COC(=O)[C@H](CC(C)C)NP(=O)(OC[C@H]1O[C@@H](n2ccc(=O)[nH]c2=O)[C@](C)(F)[C@@H]1O)Oc1ccccc1` (stereo partly specified) has an EC90 (Hepatitis C virus [1]; Hepatitis C virus) of 5400 nM and an inhibition at 50 µM (Hepatitis C virus [2]) of 0%.
With `COC(=O)[C@H](CCSC)NP(=O)(OC[C@H]1O[C@@H](n2ccc(=O)[nH]c2=O)[C@](C)(F)[C@@H]1O)Oc1ccccc1` (stereo partly specified) the EC90 (Hepatitis C virus [1]; Hepatitis C virus) was 60100 nM and the inhibition at 50 µM (Hepatitis C virus [2]) was 24.1%.
`COC(=O)[C@H](Cc1ccccc1)NP(=O)(OC[C@H]1O[C@@H](n2ccc(=O)[nH]c2=O)[C@](C)(F)[C@@H]1O)Oc1ccccc1` (stereo partly specified) showed an EC90 (Hepatitis C virus [1]; Hepatitis C virus) of 57600 nM and an inhibition at 50 µM (Hepatitis C virus [2]) of 20.6%.
With `COC(=O)C(C)(C)NP(=O)(OC[C@H]1O[C@@H](n2ccc(=O)[nH]c2=O)[C@](C)(F)[C@@H]1O)Oc1ccc(F)cc1` (stereo partly specified) the EC90 (Hepatitis C virus [1]; Hepatitis C virus) was 2200 nM and the inhibition at 50 µM (Hepatitis C virus [2]) was 0%.
For `COC(=O)C1(NP(=O)(OC[C@H]2O[C@@H](n3ccc(=O)[nH]c3=O)[C@](C)(F)[C@@H]2O)Oc2ccc(F)cc2)CC1` (stereo partly specified), the EC90 (Hepatitis C virus [1]; Hepatitis C virus) was > 50000 nM and the inhibition at 50 µM (Hepatitis C virus [2]) was 0%.
`CCOC(=O)[C@H](C)NP(=O)(OC[C@H]1O[C@@H](n2ccc(=O)[nH]c2=O)[C@](C)(F)[C@@H]1O)Oc1ccccc1` (stereo partly specified) gave an EC90 (Hepatitis C virus [1]; Hepatitis C virus) of 980 nM and an inhibition at 50 µM (Hepatitis C virus [2]) of 36.9%.
`CCOC(=O)[C@H](C)NP(=O)(OC[C@H]1O[C@@H](n2ccc(=O)[nH]c2=O)[C@](C)(F)[C@@H]1O)Oc1ccc(F)cc1` (stereo partly specified) showed an EC90 (Hepatitis C virus [1]; Hepatitis C virus) of 760 nM, an AUC (Rattus norvegicus [3]) of 5423 ng·h/g and an AUC (Rattus norvegicus [4]) of 4191 ng·h/g. It also gave a Cmax (Rattus norvegicus [5]) of 291 ng/g, a Tmax (Rattus norvegicus [6]) of 4 h and a half-life at 100 µM [7] of 0.23 h. The half-life at 50 ug/mL [8] was > 20 h, the half-life at 50 ug/mL [9] was 17 h and the inhibition at 50 µM (Hepatitis C virus [2]) was 55.3%. For the same compound, the half-life at 100 µM (Homo sapiens) was > 8 h.
In the case of `CCCCOC(=O)[C@H](C)NP(=O)(OC[C@H]1O[C@@H](n2ccc(=O)[nH]c2=O)[C@](C)(F)[C@@H]1O)Oc1ccccc1` (stereo partly specified), the EC90 (Hepatitis C virus [1]; Hepatitis C virus) was 90 nM and the inhibition at 50 µM (Hepatitis C virus [2]) was 79.6%.
Compound `CCOC(=O)[C@H](C)NP(=O)(OC[C@H]1O[C@@H](n2ccc(=O)[nH]c2=O)[C@](C)(F)[C@@H]1O)Oc1ccc(Cl)cc1` (stereo partly specified) has an EC90 (Hepatitis C virus [1]; Hepatitis C virus) of 390 nM and an inhibition at 50 µM (Hepatitis C virus [2]) of 0%.
With `CCOC(=O)[C@H](C)NP(=O)(OC[C@H]1O[C@@H](n2ccc(=O)[nH]c2=O)[C@](C)(F)[C@@H]1O)Oc1ccc(Br)cc1` (stereo partly specified) the EC90 (Hepatitis C virus [1]; Hepatitis C virus) was 360 nM and the inhibition at 50 µM (Hepatitis C virus [2]) was 80.5%.
Work on `CC(C)OC(=O)[C@H](C)NP(=O)(OC[C@H]1O[C@@H](n2ccc(=O)[nH]c2=O)[C@](C)(F)[C@@H]1O)Oc1ccc(F)cc1` (stereo partly specified) yielded an EC90 (Hepatitis C virus [1]; Hepatitis C virus) of 770 nM, an AUC (Rattus norvegicus [3]) of 7375 ng·h/g and an AUC (Rattus norvegicus [4]) of 6140 ng·h/g. The Cmax (Rattus norvegicus [5]) was 519 ng/g, the Tmax (Rattus norvegicus [6]) was 6 h and the half-life at 100 µM [7] was 0.42 h. The half-life at 50 ug/mL [8] was > 20 h, the half-life at 50 ug/mL [9] was > 20 h and the inhibition at 50 µM (Hepatitis C virus [2]) was 0%. For the same compound, the half-life at 100 µM (Homo sapiens) was > 24 h.
`CC(C)OC(=O)[C@H](C)NP(=O)(OC[C@H]1O[C@@H](n2ccc(=O)[nH]c2=O)[C@](C)(F)[C@@H]1O)Oc1ccc(Br)cc1` (stereo partly specified) showed an EC90 (Hepatitis C virus [1]; Hepatitis C virus) of 570 nM and an inhibition at 50 µM (Hepatitis C virus [2]) of 0%.
`C[C@H](NP(=O)(OC[C@H]1O[C@@H](n2ccc(=O)[nH]c2=O)[C@](C)(F)[C@@H]1O)Oc1ccc(Cl)cc1)C(=O)OC1CCCCC1` (stereo partly specified) showed an EC90 (Hepatitis C virus [1]; Hepatitis C virus) of 54 nM and an inhibition at 50 µM (Hepatitis C virus [2]) of 66.9%.
`C[C@H](NP(=O)(OC[C@H]1O[C@@H](n2ccc(=O)[nH]c2=O)[C@](C)(F)[C@@H]1O)Oc1ccc(Br)cc1)C(=O)OC1CCCCC1` (stereo partly specified) showed an EC90 (Hepatitis C virus [1]; Hepatitis C virus) of 39 nM and an inhibition at 50 µM (Hepatitis C virus [2]) of 91.5%.
With `CC(C)OC(=O)C(C)N[P@](=O)(OC[C@H]1O[C@@H](n2ccc(=O)[nH]c2=O)[C@](C)(F)[C@@H]1O)Oc1ccccc1` (single isomer, unassigned) [SOFOSBUVIR] the EC90 (Hepatitis C virus [1]) was > 50000 nM.
Work on `CC(C)C(=O)OC[C@H]1O[C@@H](n2ccc(N)nc2=O)[C@](C)(F)[C@@H]1OC(=O)C(C)C` [MERICITABINE] yielded an EC90 (Hepatitis C virus [1]; Hepatitis C virus) of 3900 nM and an inhibition at 50 µM (Hepatitis C virus [2]) of 0%.
